A word on the Ki: it is the dissociation constant of the complex between target and ligand, obtained from inhibition or displacement. A low value points to tighter binding.

We go through 4 compounds from ChEMBL document CHEMBL2417545, “6-methoxy-7-benzofuranoxy and 6-methoxy-7-indolyloxy analogues of 2-[2-(2,6-Dimethoxyphenoxy)ethyl]aminomethyl-1,4-benzodioxane (WB4101):1 discovery of a potent and selective α1D-adrenoceptor antagonist” (J Med Chem, 2013).

Structures are written as SMILES.

Assay [1] has as its target T1, Alpha-1D adrenergic receptor (Homo sapiens, UniProt P25100).
T1 sequence (P25100 whole entry): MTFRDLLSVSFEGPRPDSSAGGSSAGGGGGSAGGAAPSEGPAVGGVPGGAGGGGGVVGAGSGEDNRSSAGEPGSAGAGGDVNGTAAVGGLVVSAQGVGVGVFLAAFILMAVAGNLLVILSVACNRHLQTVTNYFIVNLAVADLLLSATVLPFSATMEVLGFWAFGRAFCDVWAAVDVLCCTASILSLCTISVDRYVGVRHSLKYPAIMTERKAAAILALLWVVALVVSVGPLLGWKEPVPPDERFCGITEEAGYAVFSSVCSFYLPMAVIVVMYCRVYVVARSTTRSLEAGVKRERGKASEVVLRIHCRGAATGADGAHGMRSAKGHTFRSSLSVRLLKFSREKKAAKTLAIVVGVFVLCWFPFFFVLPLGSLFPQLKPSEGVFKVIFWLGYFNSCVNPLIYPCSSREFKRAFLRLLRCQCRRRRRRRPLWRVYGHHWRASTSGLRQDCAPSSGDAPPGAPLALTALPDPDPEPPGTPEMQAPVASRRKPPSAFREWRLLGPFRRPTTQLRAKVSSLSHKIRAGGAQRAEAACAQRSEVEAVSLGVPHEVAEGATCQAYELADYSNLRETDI
The assay is described as follows: Displacement of [3H]prazosin from human alpha-1D adrenoreceptor expressed in CHO cells after 30 mins. It is filed as cell-based. Put shortly:
(§1)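 Membranes from CHO cells expressing each α₁-AR subtype, incubated 30 min at 25 °C in 50 mM Tris HCl pH 7.7 with 10 μM pargyline and 0.1% ascorbic acid, plus 0.5 nM [³H]prazosin and varying test compound concentrations. Nonspecific binding was defined with 1 μM prazosin.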
Background: Loss of bound radioactivity is the signal in a displacement assay; it reports binding, not function.

In assay [2] the target is T2, Alpha-1A adrenergic receptor (Homo sapiens, UniProt P35348).
T2 sequence (P35348 whole entry): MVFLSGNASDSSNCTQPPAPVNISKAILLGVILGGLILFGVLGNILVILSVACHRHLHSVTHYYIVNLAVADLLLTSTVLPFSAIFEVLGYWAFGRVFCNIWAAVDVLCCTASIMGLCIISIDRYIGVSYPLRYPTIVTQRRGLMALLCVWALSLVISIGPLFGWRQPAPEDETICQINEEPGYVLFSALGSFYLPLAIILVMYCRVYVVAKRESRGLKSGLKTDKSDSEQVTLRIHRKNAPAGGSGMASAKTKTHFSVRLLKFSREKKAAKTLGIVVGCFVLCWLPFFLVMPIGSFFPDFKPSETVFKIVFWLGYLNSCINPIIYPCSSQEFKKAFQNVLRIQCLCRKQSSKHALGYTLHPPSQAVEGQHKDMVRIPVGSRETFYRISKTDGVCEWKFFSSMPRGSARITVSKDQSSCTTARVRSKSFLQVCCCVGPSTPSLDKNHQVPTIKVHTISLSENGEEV
The assay is described as follows: Displacement of [3H]prazosin from human alpha-1A adrenoreceptor expressed in CHO cells after 30 mins. It is filed as cell-based. The method in brief:
as §1

For assay [3], the target named is T3, Alpha-1B adrenergic receptor (Homo sapiens, UniProt P35368).
T3 sequence (P35368 whole entry): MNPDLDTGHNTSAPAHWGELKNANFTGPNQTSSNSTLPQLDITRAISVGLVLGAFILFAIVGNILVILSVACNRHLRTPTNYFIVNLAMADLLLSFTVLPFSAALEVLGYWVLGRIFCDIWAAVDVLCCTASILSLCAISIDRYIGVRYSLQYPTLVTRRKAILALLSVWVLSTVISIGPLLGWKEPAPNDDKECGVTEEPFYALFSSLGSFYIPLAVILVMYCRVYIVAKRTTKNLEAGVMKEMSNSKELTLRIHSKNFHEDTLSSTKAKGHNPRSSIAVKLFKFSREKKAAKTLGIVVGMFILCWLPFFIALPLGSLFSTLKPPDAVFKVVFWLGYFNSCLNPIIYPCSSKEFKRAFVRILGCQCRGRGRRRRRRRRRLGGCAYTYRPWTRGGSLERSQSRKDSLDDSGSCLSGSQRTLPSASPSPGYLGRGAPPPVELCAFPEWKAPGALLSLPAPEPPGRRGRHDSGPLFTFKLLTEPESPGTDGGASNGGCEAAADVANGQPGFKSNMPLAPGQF
The assay is described as follows: Displacement of [3H]prazosin from human alpha-1B adrenoreceptor expressed in CHO cells after 30 mins. It is filed as cell-based. Put shortly:
as §1

In assay [4] the target is T4, 5-hydroxytryptamine receptor 1A (Rattus norvegicus, UniProt P19327).
T4 sequence (P19327 whole entry): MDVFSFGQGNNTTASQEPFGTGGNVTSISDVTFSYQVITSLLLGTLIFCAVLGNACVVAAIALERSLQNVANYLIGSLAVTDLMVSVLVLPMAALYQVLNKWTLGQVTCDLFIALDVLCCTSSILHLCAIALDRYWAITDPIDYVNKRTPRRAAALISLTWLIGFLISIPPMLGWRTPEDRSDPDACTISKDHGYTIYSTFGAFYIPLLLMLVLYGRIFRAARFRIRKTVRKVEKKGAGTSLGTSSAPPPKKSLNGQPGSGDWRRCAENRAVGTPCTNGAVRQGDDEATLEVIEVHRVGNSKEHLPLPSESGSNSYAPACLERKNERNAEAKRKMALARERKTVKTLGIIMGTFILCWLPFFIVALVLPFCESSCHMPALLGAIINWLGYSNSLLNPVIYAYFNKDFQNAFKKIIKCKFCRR
The assay is described as follows: Displacement of [3H]-8-OHDPAT from 5-HT1A receptor in rat hippocampal membranes after 30 mins. It is filed as cell membranes, Hippocampus, Membrane.

Take `COc1ccc2cc[nH]c2c1OCCNC[C@@H]1COc2ccccc2O1`: the inhibition constant Ki is 1.35 µM in assay [1], 0.437 µM in assay [2], 1.91 µM in assay [3] and 1.7 µM in assay [4].
Taken in the same sequence, the figures for `COc1ccc2c(c1OCCNC[C@@H]1COc3ccccc3O1)OCC2` were 0.0182 µM, 0.017 µM, 0.162 µM and 0.162 µM.
Taken in the same sequence, the figures for `COc1ccc2c(c1OCCNC[C@@H]1COc3ccccc3O1)NCC2` were 0.0832 µM, 0.0316 µM, 0.372 µM and 0.219 µM.
As for `COc1ccc2ccoc2c1OCCNC[C@@H]1COc2ccccc2O1`, the Ki in assay [1] is 0.0182 µM; in assay [2] it was 0.00912 µM; in assay [3] it was 0.126 µM; in assay [4], 0.011 µM.
